Screening data from PubChem.
PHOSPHO1 inh – PHOSPHO1 (human) inhibition; Q8TCT1; recombinant PHOSPHO1, absorbance phosphatase assay; inhibition, % at 13.3 µM; 290,000 tested, 1.1% active; in the data active means inhibition above about 60%
proCasp3 act – activators of human procaspase-3; P42574; recombinant procaspase-3 D3A, Ac-DEVD-pNA absorbance 405 nm; activation, % at 8.5 µM; 330,000 tested, 0.11% active; AID 463141;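 active means activation above the mean of all tested compounds plus 3 SD, cut at about 21% in these data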;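 further: 0% = DMSO alone and 100% = DMSO wells spiked with extra 5 µM PC-3 D3A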
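Assay system – Procaspase-3 D3A mutant · Benchmarks – DMSO low control, extra-enzyme high control · Technique – 405 nm absorbance of p-nitroaniline, reads at 0 and 120 min · Doses – 8.5 µM nominal · Measure – % activation between DMSO and enzyme-spiked controls · Also added – Ac-DEVD-pNA chromogenic peptide substrate · Schedule – 1 h compound preincubation, 2 h substrate hydrolysis at 25 °C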
IDE cell inh – inhibitors of human insulin-degrading enzyme in cells; P14735; 320,000 tested, 0.41% active; inhibition, % at 5.59 µM; HEK cells, FAbetaB cleavage, fluorescence polarization;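 active means percent inhibition above the average of all tested compounds plus 3 SD, set per screening campaign, cut at about 16% in these data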;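 further: IDE supplied by intact live HEK cells; FP after avidin binding of uncleaved biotin substrate so inhibition keeps polarization high; 0% = DMSO wells and 100% = 60 µM reference IDE inhibitor Ii1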
IDE cell activ – boosts human insulin-degrading enzyme activity in HEK cells. P14735. FAbeta-B cleavage, fluorescence polarization; 0% vehicle, 100% cell-free pure enzyme wells. activation, % at 5.96 µM. 340,000 tested, 0.073% active. AID 493087;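 active means activation above the mean of all tested compounds plus 3 SD, set per screening campaign, cut at about 17% in these data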
UBC13 polyUb – inhibitors of human UBC13 polyubiquitin chain formation. P61088. TR-FRET. inhibition, % at 20 µM. 330,000 tested, 0.47% active; in the data active means inhibition above about 45%, passing the limit was not always enough
Target sequence (P61088 whole entry, looked up): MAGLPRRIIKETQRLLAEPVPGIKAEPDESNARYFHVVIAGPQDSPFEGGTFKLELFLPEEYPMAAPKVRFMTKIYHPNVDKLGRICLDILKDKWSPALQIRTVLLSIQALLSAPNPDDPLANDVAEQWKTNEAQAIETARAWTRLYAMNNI
procasp7 counter – counter-screen for procaspase-3 activators: activators of human procaspase-7; activation, % at 8.5 µM; P55210; 330,000 tested, 0.093% active; recombinant procaspase-7, Ac-DEVD-pNA absorbance 405 nm; D23A/D198A/D206A triple mutant, cannot self-cleave; scale: DMSO 0, 5 µM enzyme 100;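 active means percent activation above the screen-wide mean plus 3 SD, cut at about 25% in these data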
Target sequence (P55210 whole entry D23A/D198A/D206A): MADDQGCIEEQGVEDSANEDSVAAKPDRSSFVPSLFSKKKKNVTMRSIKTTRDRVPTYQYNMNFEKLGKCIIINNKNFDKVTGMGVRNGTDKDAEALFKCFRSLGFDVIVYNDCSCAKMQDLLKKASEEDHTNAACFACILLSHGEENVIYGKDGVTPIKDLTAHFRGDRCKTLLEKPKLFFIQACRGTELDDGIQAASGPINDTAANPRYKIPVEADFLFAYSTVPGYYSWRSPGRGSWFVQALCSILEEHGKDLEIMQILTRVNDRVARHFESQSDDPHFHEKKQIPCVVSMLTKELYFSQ
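Detection: p-Nitroaniline absorbance at 405 nm, read at 0 and 120 min; system: Uncleavable procaspase-7 mutant enzyme; evaluation: % activation from two-timepoint absorbance difference, scaled to controls; times: 1 h enzyme–compound preincubation and 2 h substrate reaction, both 25 °C; buffer or medium: Zinc-free HEPES pH 7.4 with 300 mM NaCl, 0.01% Triton X-100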
Active calls of the source: *; / = no result given; ! = not confirmed by another sample. Shown are actives, neighbours in structure and some others; about 1.9% of the full set was active somewhere.

SMILES | PHOSPHO1 inh | proCasp3 act | IDE cell inh | IDE cell activ | UBC13 polyUb | procasp7 counter
N#CC1=C2SCN(Cc3ccco3)CN2C(=O)CC1c1ccc(Cl)cc1 (stereo unspecified) | 76* | -13 | 5 | -8 | -12 | -8
COc1ccc(N(CC(=O)NC2CCCC2)C(=O)CCC(=O)Nc2nc(C)cs2)cc1OC | 31 | 5 | 0 | -6 | -5 | 3
CCOc1ccc(N)c(SSc2cc(OCC)ccc2N)c1 | 67* | -14 | 15 | -13 | -34 | -33
COc1ccc(CC(=O)OCc2cc3ccc(C)cc3[nH]c2=O)cc1 | 61* | -1 | 1 | 0 | 9 | 4
COc1ccc2[nH]c(C(=O)O)c(NC(=O)c3cc(OC)c(OC)c(OC)c3)c2c1 | 27 | / | / | 4 | -6 | /
Cc1ccc(C(=O)OCC(=O)NCc2ccco2)cc1C | / | 7 | 0 | 0 | -1 | 8
Sc1oc(-c2ccccc2)cc1C=Nc1ccccc1 | 91* | -13 | -3 | -13 | -10 | -6
O=C(NNC(=O)c1ccccc1[N+](=O)[O-])c1ccc(NC(=O)c2ccccc2)cc1 | 20 | 7 | 0 | 6 | 1 | 5
O=C(CSc1n[nH]c(-c2ccncc2)n1)NC1CCS(=O)(=O)C1 (stereo unspecified) | 98* | -5 | 4 | -6 | 0 | -4
CC1(C)OC(=O)C(=CNn2cnc3ccccc3c2=O)C(=O)O1 | 63* | -1 | 2 | -4 | -4 | 1
Oc1ccc(Cl)cc1/C=C/c1ccc2cccc(O)c2n1 | 30 | / | / | -1 | -38 | /
COc1ccc(N=Cc2ccccc2O)cc1 | / | / | / | 3 | / | /
CC(O)[C@H]1CN=C(N)N1CCc1cc(C(F)(F)F)cc(C(F)(F)F)c1 (stereo partly specified) | 26 | 10 | -4 | 6 | 11 | 3
Clc1ccccc1-c1nnc2sc(-c3ccncc3)nn12 | 9 | 10 | -1 | 9 | 6 | 4
CC(C)(C)c1ccc(C(=O)Nc2ccc(C(=O)NCc3cccnc3)cc2)cc1 | -52 | -4 | 6 | 1 | 0 | -2
Cc1cc(N=NC(=O)c2ccccc2O)c2ccccc2c1O | 70* | 2 | -4 | -2 | -99 | 2
COc1ccc(-n2nc([N+](=O)[O-])c(=NCCCN3CCCC3=O)n2O)cc1 | 61* | 5 | 9 | 9 | -10 | -7
Cc1ccc(Cl)cc1N1CCN(C(=O)c2noc(C(C)C)c2[N+](=O)[O-])CC1 | 9 | 9 | -3 | -2 | -3 | 3
CN(C)C(CNc1ccc(C(F)(F)F)cc1[N+](=O)[O-])c1ccccc1 (stereo unspecified) | -1 | -11 | -1 | -1 | -8 | 5
N#CC(C#N)=C1C=C2C=C(N3CCCCCC3)CCC2CC1 (stereo unspecified) | -21 | / | / | 47* | / | /
CCCNC(=S)Nc1ccc(S(N)(=O)=O)cc1 | 31 | -15 | 4 | / | 2 | -4
Cc1cc(C(=O)CSc2nnc(N)s2)c(C)n1CCc1ccc(Cl)cc1 | 74* | 4 | 6 | 0 | 8 | 8
COCCNC(=S)NNC(=O)c1cc(C2CC2)nc2ccccc12 | 23 | / | / | -2 | 2 | /
CCC(=O)Nc1cc2nn(-c3ccc(C)cc3)nc2cc1C | 63* | -3 | 2 | 0 | -7 | -4
CCOC(=O)C1(Cc2cccc(F)c2)CCN(C(=O)c2ccoc2C)CC1 | 63* | -3 | 4 | 0 | -9 | 19
SMILES | PHOSPHO1 inh | proCasp3 act | IDE cell inh | IDE cell activ | UBC13 polyUb | procasp7 counter
Cc1cc(C)n(-c2ccc(NC(=O)C3CCCCN3C(=O)c3ccoc3C)cc2)n1 (stereo unspecified) | 44 | 6 | 3 | 2 | 7 | -11
Cc1cccc(-c2nnc(SCc3ccc(C#N)cc3)n2Cc2ccco2)c1 | 64* | 7 | 6 | -8 | 11 | -9
Cc1ccc(S(=O)(=O)NCC(=O)OC(C)C(=O)NC(=O)NC2CCCCC2)cc1C (stereo unspecified) | / | -1 | 0 | 3 | 3 | -3
C=CC[n+]1c(-c2ccc(OC)cc2)csc1NNC(=O)Nc1ccccc1 | 66* | -8 | 4 | -1 | 0 | -16
O=C(c1cc(Cl)nc2ccccc12)N(Cc1nnc(-c2ccccc2Cl)o1)C1CC1 | -16 | 3 | 0 | 3 | -2 | -2
COC(=O)[C@]1(C)N[C@H](CN(C)C(=O)Nc2ccc(OC)cc2)[C@@H]2C(=O)N(Cc3ccccc3)C(=O)[C@@H]21 | / | 4 | 0 | -2 | -20 | -4
C#CCOCCOCCOCCNc1nc(N2CCN(C(=O)[C@H](CCCCN)n3cc(C(N)CO)nn3)CC2)nc(N2CCN(C(=O)[C@H](CCCCN)n3cc(C(N)COC(=O)C(F)(F)F)nn3)CC2)n1 (stereo partly specified) | / | 8 | -1 | / | 76* | 10
Cc1ccc(NC(=O)CSc2nnc(C)n2-c2ccccc2)cc1 | 3 | -9 | 7 | -6 | -1 | -2
COc1ccc(N2CSC3=C(C#N)C(c4cccc(OC)c4OC)CC(=O)N3C2)cc1 (stereo unspecified) | 83* | -16 | 1 | -30 | -26 | -12
Cc1cc2nc3c(=O)[nH]c(=O)[nH]c3nc2c([N+](=O)[O-])c1N | 6 | / | / | 21* | / | /
CC(=O)C1=C(C)NC(SCC(=O)c2ccc(Cl)cc2Cl)=C(C#N)C1c1ccco1 (stereo unspecified) | 74* | -23 | -1 | 0 | -18 | -48
COc1cc2[nH]c(=S)n(Cc3ccco3)c(=O)c2cc1OC | 69* | -4 | 0 | -1 | 8 | -8
CCOc1ccc2[nH]c3c(NCCN(C)C)ncnc3c2c1 | 33 | 10 | 8 | -3 | 16 | 0
Cc1cccc(C)c1NC(=O)COC(=O)c1ccccc1[N+](=O)[O-] | 63* | 1 | 1 | 5 | 8 | 4
CCOc1ccccc1NC(=O)COC(=O)c1c(CC)noc1C | / | / | / | 5 | 3 | /
COc1ccc(C(CNC(=O)COc2ccc(-c3ccccc3)cc2)N2CCOCC2)cc1 (stereo unspecified) | -13 | 11 | -1 | -2 | -5 | 4
CC(=O)c1sc2nsc(SCCN3CCCCC3)c2c1N | 70* | -8 | 4 | / | -11 | -26
S=c1[nH]nc(NCCCN2CCOCC2)s1 | 62* | -20 | 16 | -3 | 11 | -36
CCOc1cc(C(=O)N2CCC(CC3CC(c4ccc(Cl)cc4)=NO3)(C(=O)NCC3CCCCC3)CC2)cc(OCC)c1OCC (stereo unspecified) | -2 | 4 | -2 | 6 | -22 | 5
Cc1cccc(Nc2nc(-c3ccccn3)cs2)n1 | 71* | 4 | 3 | -4 | -28 | 0
CCn1c(C)[n+](CCOCC[n+]2c(C)n(CC)c3cc(Cl)c(Cl)cc32)c2cc(Cl)c(Cl)cc21 | 83* | -8 | 6 | 1 | -7 | -10
CC(=O)OC1CCC2(C)C(CCC3C2CC(=O)C2(C)C3CC(C3CCCC3=O)C2C(C)=O)C1 (stereo unspecified) | / | / | / | -9 | / | /
CCNc1ncnc2c1cnn2C1CCCO1 (stereo unspecified) | / | / | / | 1 | / | /
